Here are results for 4 molecules from ChEMBL document CHEMBL3396946, “Design, synthesis and pharmacological evaluation of N-[4-(4-(alkyl/aryl/heteroaryl)-piperazin-1-yl)-phenyl]-carbamic acid ethyl ester derivatives as novel anticonvulsant agents” (Bioorg Med Chem Lett, 2015).

Active and inactive are the calls of the source. No cut-off for these calls is given here.

Data set [1] concerns Mus musculus. Briefly: Anticonvulsant activity in Swiss albino mouse assessed as reduction in clonic seizures at 300 mg/kg, ip after 0.5 hrs by subcutaneous pentylenetetrazole seizure test. The class given is functional, organism-based. On the set-up: dose 300 mg/kg. Put shortly:
(§1)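 Adult male Swiss albino mice; test agents given i.p. at 30, 100 and 300 mg/kg, with animals examined 0.5 h and 4.0 h after injection. Value is the minimal dose protecting half or more of the mice; a dash means no activity at 300 mg/kg.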

For data set [2], the system named is Mus musculus. Briefly: Anticonvulsant activity in Swiss albino mouse assessed as reduction in electrical stimulus-induced seizures at 300 mg/kg, ip after 0.5 hrs by maximal electroshock seizure test. The class given is functional, organism-based. On the set-up: dose 300 mg/kg. Put shortly:
as §1
In general terms: In the maximal electroshock model the usual endpoint is tonic extension of the hind limbs.

Data set [3] relates to Mus musculus. Kind of data set: Toxicity in Swiss albino mouse assessed as induction of myoclonic jerks at 100 mg/kg, ip after 4 hrs during subcutaneous pentylenetetrazole seizure test. The class given is organism-based. Set-up: dose 100 mg/kg.
In data set [4] the test system is Mus musculus. Kind of data set: Anticonvulsant activity in intraperitoneally dosed Swiss albino mouse assessed as reduction in electrical stimulus-induced seizures after 4 hrs by maximal electroshock seizure test. In kind it is functional. The gist of the method:
as §1

Data set [5] has as its system Mus musculus. Kind of data set: Neurological toxicity in Swiss albino mouse assessed as motor impairment at 300 mg/kg, ip after 4 hrs by rotarod test. The class given is organism-based. On the set-up: dose 300 mg/kg, route intraperitoneal. As to conditions: in vivo. The gist of the method: (§2)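 Adult male Swiss albino mice dosed i.p. at 30, 100 and 300 mg/kg, examined at 0.5 h and 4.0 h. Neurotoxicity is scored as failure to hold onto the rotating rod, with three successive trials. Value is the minimal dose active in half or more of the mice.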
In general terms: The rotarod test checks motor coordination on a turning rod.

In data set [6] the test system is Mus musculus. Kind of data set: Neurological toxicity in Swiss albino mouse assessed as motor impairment at 300 mg/kg, ip after 0.5 hrs by rotarod test. In kind it is organism-based. Set-up: dose 300 mg/kg, route intraperitoneal. As to conditions: in vivo. The gist of the method: as §2
Data set [7] has as its system Mus musculus. Kind of data set: Anticonvulsant activity in intraperitoneally dosed Swiss albino mouse assessed as reduction in clonic seizures after 4 hrs by subcutaneous pentylenetetrazole seizure test. The class given is functional. Put shortly:
as §1

Data set [8] concerns Mus musculus. Kind of data set: Anticonvulsant activity in Swiss albino mouse assessed as reduction in clonic seizures at 300 mg/kg, ip after 4 hrs by subcutaneous pentylenetetrazole seizure test. The class given is functional, organism-based. On the set-up: dose 300 mg/kg. The gist of the method: as §1
Data set [9] concerns Mus musculus. Kind of data set: Toxicity in Swiss albino mouse assessed as induction of myoclonic jerks at 300 mg/kg, ip after 0.5 hrs during subcutaneous pentylenetetrazole seizure test. On the set-up: dose 300 mg/kg. The class given is organism-based.
The subject of data set [10] is Mus musculus. Kind of data set: Anticonvulsant activity in intraperitoneally dosed Swiss albino mouse assessed as reduction in clonic seizures after 0.5 hrs by subcutaneous pentylenetetrazole seizure test. In kind it is functional. Put shortly: as §1
In data set [11] the test system is Mus musculus. Briefly: Anticonvulsant activity in Swiss albino mouse assessed as reduction in electrical stimulus-induced seizures at 300 mg/kg, ip after 4 hrs by maximal electroshock seizure test. On the set-up: dose 300 mg/kg. The class given is functional, organism-based. Put shortly: as §1
Data set [12] has as its system Mus musculus. Briefly: Toxicity in Swiss albino mouse assessed as induction of sedation at 300 mg/kg, ip after 0.5 hrs during subcutaneous pentylenetetrazole seizure test. The class given is organism-based. On the set-up: dose 300 mg/kg.
In data set [13] the test system is Mus musculus. Briefly: Toxicity in Swiss albino mouse assessed as induction of sedation at 100 mg/kg, ip after 0.5 hrs during maximal electroshock seizure test. The class given is organism-based. Set-up: dose 100 mg/kg, route intraperitoneal. The following applies: in vivo.
In data set [14] the test system is Mus musculus. Briefly: Anticonvulsant activity in intraperitoneally dosed Swiss albino mouse assessed as reduction in electrical stimulus-induced seizures after 0.5 hrs by maximal electroshock seizure test. The class given is functional. The gist of the method: as §1
Data set [15] concerns Mus musculus. Briefly: Toxicity in Swiss albino mouse assessed as induction of myoclonic jerks at 100 mg/kg, ip after 0.5 hrs during subcutaneous pentylenetetrazole seizure test. Set-up: dose 100 mg/kg. In kind it is organism-based.
Data set [16] can be described thus: Neurological toxicity in intraperitoneally dosed Swiss albino mouse assessed as motor impairment after 0.5 hrs by rotarod test. The class given is organism-based. The following applies: in vivo, ip, read-out: MTD50.
Data set [17] is described as follows: Neurological toxicity in intraperitoneally dosed Swiss albino mouse assessed as motor impairment after 4 hrs by rotarod test. In kind it is organism-based. As to conditions: in vivo, ip, read-out: MTD50.

On to `CCOC(=O)Nc1ccc(N2CCN(C(c3ccc(F)cc3)c3ccc(F)cc3)CC2)cc1`, for which the outcome in the data set on Mus musculus [1] and in the data set with Mus musculus [2] was inactive. Moreover, the Activity entry in the data set with Mus musculus [3] is “Toxic”; in the data set with Mus musculus [5], “Non-toxic”; with Mus musculus [6] it was “Non-toxic”. The figures for the MED50 in the data set on Mus musculus [4] and in the data set with Mus musculus [7] were 300 mg/kg and 100 mg/kg, respectively.
For `CCOC(=O)Nc1ccc(N2CCN(Cc3ccc4c(c3)OCO4)CC2)cc1`, the outcome in the data set with Mus musculus [8], with Mus musculus [2] and in the data set on Mus musculus [11] was inactive. Besides, the values for the Activity entry in the data set on Mus musculus [9], with Mus musculus [5] and in the data set with Mus musculus [6] were “Toxic”, “Non-toxic” and “Non-toxic”, respectively. In the data set with Mus musculus [10], the MED50 was found to be 300 mg/kg.
Consider `CCOC(=O)Nc1ccc(N2CCN(c3ccc(C(F)(F)F)cc3)CC2)cc1`, for which the outcome in the data set on Mus musculus [8] and in the data set with Mus musculus [11] was inactive. Also, the Activity entry with Mus musculus [12] and with Mus musculus [13] was “Toxic” in each case. In addition, the MED50 is 300 mg/kg with Mus musculus [10] and 100 mg/kg in the data set on Mus musculus [14].
In the case of `CCOC(=O)Nc1ccc(N2CCN(c3ccc(C)cc3)CC2)cc1`, the outcome in the data set with Mus musculus [8] was inactive. Further, the Activity entry in the data set with Mus musculus [15] is listed as “Toxic”. In [16], the TD50 at 0.5 h worked out at 100 mg/kg. Moreover, the figures for the MED50 with Mus musculus [4], in the data set on Mus musculus [10] and with Mus musculus [14] were 100 mg/kg, 100 mg/kg and 30 mg/kg, respectively. Moreover, in data set [17], the TD50 at 4 h is 100 mg/kg.
